Measured values taken from PubChem BioAssay AID540324 (Johns Hopkins Ion Channel Center, 2011).
The source made the active and inactive calls.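 The calls were made as follows: active = maximum inhibition above 30% at any tested concentration, with a dose response curve fitted; inactive = no inhibition at any dose or no dose response curve.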

assay: parental HEK293 potassium flux blockers – cell-based, FluxOR thallium flux, concentration-response, set 2, counter-screen for KCNK9 inhibitor project, SAR follow-up (AID 540324); settings: FluxOR fluorescence ratio; series mostly up to 30 µM; flux ratio, lower = inhibition: at the top concentration
Summary of the method: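 test system = parental HEK293 cells lacking KCNK9 expression | doses = Ten-concentration dilution series per compound | incubation = dye loading 90 min at room temperature in dark, compound exposure 20 min | measured by = fluorescence of thallium-sensitive FluxOR dye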

Row | SMILES | flux ratio, lower = inhibition
1 | CC(c1ccccc1)n1c(-c2ccco2)n[nH]c1=S (stereo unspecified) | 0.248 (inactive)
2 | COc1ccc(C(=O)Nc2cccc(NC(=O)c3ccccc3)c2)cc1 | 0.191 (inactive)
3 | Cc1cccc(C(=O)Nc2cccc(NC(=O)c3ccc(N(C)C)cc3)c2)c1 | 0.208 (inactive)
4 | CCOc1ccccc1NC(=O)c1cccc(NC(=O)c2ccccc2Cl)c1 | 0.121 (inactive)
5 | Cc1ccccc1-c1n[nH]c(=S)n1C(C)C1CC2CCC1C2 (stereo unspecified) | 0.377 (inactive)
6 | O=C(Nc1cccc(NC(=O)c2ccccc2Cl)c1)c1ccccc1 | 0.17 (inactive)
7 | O=C(Nc1cccc(NC(=O)c2ccc(F)cc2)c1)c1ccccc1 | 0.204 (inactive)
8 | O=C(Nc1cccc(NC(=O)c2ccsc2)c1)c1ccccc1 | 0.179 (inactive)
9 | Cc1cccc(C(=O)Nc2cccc(NC(=O)c3ccccc3OCC(C)C)c2)c1 | 0.117 (inactive)
10 | Cc1cccc(C(=O)Nc2cccc(NC(=O)c3ccccc3)c2)c1 | 0.164 (inactive)
11 | Cc1cccc(C(=O)Nc2cccc(NC(=O)c3cccc(C)c3)c2)c1 | 0.152 (inactive)
12 | COc1cccc(C(=O)Nc2cccc(NC(=O)c3ccccc3)c2)c1 | 0.175 (inactive)
13 | Cc1cccc(C(=O)Nc2cccc(NC(=O)c3cccc(C(F)(F)F)c3)c2)c1 | 0.185 (inactive)
14 | CCOc1ccccc1NC(=O)c1cccc(NC(=O)c2ccc(C(F)(F)F)cc2)c1 | 0.208 (inactive)
15 | COc1ccccc1NC(=O)c1cccc(NC(=O)c2ccccc2OC)c1 | 0.177 (inactive)
16 | CCOc1ccccc1NC(=O)c1cccc(NC(=O)c2ccccc2OC(F)(F)F)c1 | 0.165 (inactive)
